Series [1] can be described thus: pharmacokinetics in female BALB/c mice measured as Vss after 20 mg/kg iv administration. Details: dose 20 mg/kg, route intravenous. Format: ADME, organism-based. The note with it: mouse, in vivo, read-out: Vss. In short, it runs like this: (§1)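 Female Balb/c mice dosed intravenously at 20 or 50 mg/kg. Blood taken by cardiac puncture under anaesthesia into heparinized syringes at times from 2 min to 24 h. Plasma prepared by centrifugation and drug measured by HPLC; plasma PK parameters derived.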

The test system of series [2] is NCI-H69. The experiment in a line: Rf is the resistance factor and is the ratio of the IC50 on the resistant cell line over the IC50 on the parental H69/P cell line. It counts as functional, Homo sapiens. In short, it runs like this: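 Resistance factor computed as IC50 in H69/LX4 (Pgp-overexpressing) divided by IC50 in H69/P. Both IC50s come from a 5-6 day Alamar Blue proliferation assay.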

Series [3] deals with Mus musculus. The experiment in a line: pharmacokinetics in female BALB/c mice measured as AUC after 50 mg/kg Preoral administration. Particulars: in vivo, po. Details: dose 50 mg/kg. Format: ADME, organism-based. In short, it runs like this:
(§2)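 Female Balb/c mice given 50 mg/kg by oral gavage. Blood taken by cardiac puncture under anaesthesia into heparinized syringes at 2 min-24 h. Plasma analyzed by HPLC; plasma PK parameters derived, with oral bioavailability relative to iv dosing.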

Series [4] is described as follows: pharmacokinetics in female BALB/c mice measured as Kel after 50 mg/kg Preoral administration. It counts as ADME, organism-based. Details: dose 50 mg/kg. The note with it: mouse, in vivo, po. In short, it runs like this:
as §2

Series [5] has as its system Mus musculus. Kind of series: pharmacokinetics in female BALB/c mice measured as AUC after 50 mg/kg iv administration. Details: dose 50 mg/kg, route intravenous. Particulars: in vivo. It counts as ADME, organism-based. In outline: as §1
Series [6] relates to NCI-H69. Kind of series: Cytotoxicity measured using the drug resistant, P-glycoprotein (Pgp) expressing human small cell lung carcinoma cell line H69/LX4. Format: functional, cell-based. In outline:
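H69/P (parental) or H69/LX4 (P-glycoprotein-overexpressing) human SCLC cells; compound added, then 5-6 days incubation; proliferation read with Alamar Blue.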

Series [7] is described as follows: pharmacokinetics in female BALB/c mice measured as Cmax after 50 mg/kg iv administration. It counts as ADME, organism-based. Details: dose 50 mg/kg, route intravenous. Particulars: mouse, in vivo. In short, it runs like this: as §1
Series [8] in a line: pharmacokinetics in female BALB/c mice measured as bioavailability (F) after 50 mg/kg peroral administration. Format: ADME, organism-based. Particulars: mouse, in vivo, po. In short, it runs like this: as §2
Series [9] in a line: Rf is the resistance factor and is the ratio of the IC50 on the resistant cell line over the IC50 on the parental COR-L23/P cell line. The note with it: human. In short, it runs like this:
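Resistance factor computed as IC50 in COR-L23/R (MRP-overexpressing) divided by IC50 in COR-L23/P. Both IC50s come from a 5-6 day sulforhodamine B proliferation assay.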

The nature of series [10]: pharmacokinetics in female BALB/c mice measured as Cl after 20 mg/kg iv administration. Format: ADME, organism-based. Details: dose 20 mg/kg, route intravenous. The note with it: mouse, in vivo. In outline: as §1
Series [11] can be described thus: pharmacokinetics in female BALB/c mice measured as Kel after 20 mg/kg iv administration. Format: ADME, organism-based. Details: dose 20 mg/kg, route intravenous. The note with it: mouse, in vivo. In outline: as §1
A short description of series [12]: pharmacokinetics in female BALB/c mice measured as Kel after 50 mg/kg iv administration. The note with it: mouse, in vivo. Details: dose 50 mg/kg, route intravenous. Format: ADME, organism-based. In outline:
as §1

Series [13] is described as follows: pharmacokinetics in female BALB/c mice measured as Cl after 50 mg/kg iv administration. It counts as ADME, organism-based. Details: dose 50 mg/kg, route intravenous. The note with it: mouse, in vivo. In short, it runs like this:
as §1

A short description of series [14]: pharmacokinetics in female BALB/c mice measured as Cmax after 50 mg/kg Preoral administration. Details: route oral, dose 50 mg/kg. It counts as ADME, organism-based. Particulars: mouse, in vivo, po. In short, it runs like this:
as §2

Series [15] is described as follows: pharmacokinetics in female BALB/c mice measured as Cmax after 20 mg/kg iv administration. Particulars: mouse, in vivo. Details: dose 20 mg/kg, route intravenous. Format: ADME, organism-based. In short, it runs like this:
as §1

In series [16] the test system is COR-L23. Kind of series: Cytotoxicity measured using the COR-L23 parental (COR-L23/P) human non small cell lung carcinoma cell line. Format: functional, cell-based. In outline:
(§3)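 COR-L23/P (parental) or COR-L23/R (MRP-overexpressing) human NSCLC cells; compound added, then 5-6 days incubation; proliferation read by sulforhodamine B staining.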

In series [17] the test system is Mus musculus. The experiment in a line: pharmacokinetics in female BALB/c mice measured as AUC after 20 mg/kg iv administration. Particulars: in vivo. Format: ADME, organism-based. Details: dose 20 mg/kg, route intravenous. In short, it runs like this: as §1
For series [18], the system named is COR-L23. Kind of series: Cytotoxicity measured with the drug resistant human non small cell lung carcinoma cell line COR-L23 (COR-L23/R) which over expresses multidrug resistance associated with protein(MRP). Format: functional, cell-based. In short, it runs like this: as §3
Series [19] can be described thus: pharmacokinetics in female BALB/c mice measured as Vss after 50 mg/kg iv administration. Format: ADME, organism-based. Details: dose 50 mg/kg, route intravenous. Particulars: mouse, in vivo, read-out: Vss. In short, it runs like this:
as §1

Each structure is given as a SMILES string.

As for `COc1cccc2c1ccc1nc3cccc(C(=O)N[C@H](C)CN(C)C)c3nc12`, the values for the Vd in series [1] and in series [19] were 1.3 L and 1.9 L, respectively. In addition, the Rf (in the series on NCI-H69 [2]; in [9]) was 1.2 in each case. The AUC in the series on Mus musculus [3] is given as 114 ug min m-1; with Mus musculus [5], 156 ug min m-1; in the series on Mus musculus [17] it was 64 ug min m-1. For the same molecule, the k el is 3.33e-05 s⁻¹ in [4], 7.33e-05 s⁻¹ in series [11] and 5e-05 s⁻¹ in [12]. The IC50 in the series on NCI-H69 [6] was determined as 29 nM; in the series with COR-L23 [16] it was 10.1 nM; with COR-L23 [18], 12.1 nM. Besides, the figures for the Cmax in [7], in series [14] and in series [15] were 2900 ng/mL, 350 ng/mL and 800 ng/mL, respectively. The molecule also returned a bioavailability in series [8] of 72%. Also, the clearance was 6.3 mL/min in series [10] and 6.4 mL/min in series [13].

By IC50 is commonly meant the concentration that gives 50% inhibition. As usually defined, the Cmax is the peak of the concentration-time curve. A word on the bioavailability: it is dose-corrected exposure relative to a reference, in per cent. As a reminder, the clearance is a measure of how efficiently the substance is removed, as volume per time. Lower therefore signals a low capacity for elimination.

The values are drawn from ChEMBL document CHEMBL1135980, “Novel angular benzophenazines: dual topoisomerase I and topoisomerase II inhibitors as potential anticancer agents” (J Med Chem, 2002).
